Experimental data reported in ChEMBL document CHEMBL1133254, “One-pot synthesis and biological evaluation of aspergillamides and analogues” (Bioorg Med Chem Lett, 2000).
Values after ≈ are worked out from the molar mass of the structure shown. Blank lines part the entries; values can stand above or below the molecule they belong to. Active and inactive are the calls of the source. No cut-off for these calls is given here.

Legend:
MCF7 [1] = experiment: Compound was tested for cytotoxicity against MCF-7 cell line; Active; type: functional, cell-based; conditions: Homo sapiens
MCF7 [2] = experiment: Inhibitory concentration against MCF-7 cell line; type: functional, cell-based; conditions: Homo sapiens
Outline: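 MCF-7 cells maintained in RPMI-1640 with 5% FCS at 37 °C under 5% CO2. Test material came from dilution plates prepared from the one-pot Ugi synthesis plates. Each sample was screened at five concentrations, and an approximate IC50 was estimated from the results.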

Staphylococcus aureus = experiment: Compound ( at <100 uM) was tested for growth inhibition against Staphylococcus aureus; type: functional
Bacillus subtilis = experiment: Compound ( at <100 uM) was tested for growth inhibition against Bacillus subtilis; type: functional
Candida albicans = experiment: Compound ( at <100 uM) was tested for growth inhibition against Candida albicans; type: functional
HCT-116 = experiment: Cytotoxicity against HCT 116 cell line; type: functional, cell-based; conditions: Homo sapiens

Structure (SMILES): CC(=O)N[C@H](CC(C)C)C(=O)N(CCCCCO)C1(C(=O)N/C=C\c2c[nH]c3cc(OCc4ccccc4)ncc23)CCN(Cc2ccccc2)CC1
- Cytotoxicity (MCF7 [1]): Active

- IC50 (MCF7 [2]): 49.9 µM
Structure (SMILES): CC(=O)N[C@H](CC(C)C)C(=O)N(CCc1c[nH]c2ccccc12)CC(=O)N/C=C\c1c[nH]c2ccccc12

Structure (SMILES): CC(=O)N[C@H](CC(C)C)C(=O)N1C(C(=O)N/C=C\c2c[nH]c3cc(OCc4ccccc4)ncc23)CSC1(C)C (stereo partly specified)
- Inhibition (Staphylococcus aureus): 100%
- Inhibition (Bacillus subtilis): 100%
- Cytotoxicity (MCF7 [1]): Active

Structure (SMILES): CC(=O)NCC(=O)N(CCCCCO)C1(C(=O)N/C=C\c2c[nH]c3ccccc23)CCN(Cc2ccccc2)CC1
- Inhibition (Candida albicans): 100%

Structure (SMILES): CC(=O)NCC(=O)N1C(C(=O)N/C=C\c2c[nH]c3cc(OCc4ccccc4)ncc23)CSC1(C)C (stereo unspecified)
- Cytotoxicity (MCF7 [1]): Active

- IC50 (MCF7 [2]): 0.4 µM
Structure (SMILES): CC(=O)N1CCC[C@H]1C(=O)N(C1CCCCC1)C1(C(=O)N/C=C\c2c[nH]c3ccccc23)CCCCC1

Structure (SMILES): CC(=O)NCC(=O)N1C(C(=O)N/C=C\c2c[nH]c3ccccc23)CSC1(C)C (stereo unspecified)
- Inhibition (Candida albicans): 100%

Structure (SMILES): CC(=O)N[C@H](CC(C)C)C(=O)N(C)C(Cc1ccccc1)C(=O)N/C=C\c1c[nH]c2cc(OCc3ccccc3)ncc12 (stereo partly specified)
- Inhibition (Candida albicans): 100%

Structure (SMILES): CC(=O)NC(C(=O)N(C)C(C(=O)N/C=C\c1c(CC=C(C)C)[nH]c2ccccc12)C(C)C)C(C)C (stereo unspecified)
- IC50 (HCT-116): 16 µg/mL (≈ 33.3 µM)

Structure (SMILES): CC(=O)N[C@H](CC(C)C)C(=O)N1C(C(=O)N/C=C\c2c[nH]c3ccccc23)CSC1(C)C (stereo partly specified)
- Inhibition (Staphylococcus aureus): 100%
- Inhibition (Bacillus subtilis): 100%

Structure (SMILES): CC(=O)NCC(=O)N(CCc1c[nH]c2ccccc12)CC(=O)N/C=C\c1c[nH]c2cc(OCc3ccccc3)ncc12
- Cytotoxicity (MCF7 [1]): Active

- IC50 (MCF7 [2]): 1.9 µM
Structure (SMILES): CC(=O)N1CCCC1C(=O)N(C)C(Cc1ccccc1)C(=O)N/C=C\c1c[nH]c2cc(OCc3ccccc3)ncc12 (stereo unspecified)
- Cytotoxicity (MCF7 [1]): Active

Structure (SMILES): CC(=O)N1CCC[C@@H]1C(=O)N(CCc1c[nH]c2ccccc12)CC(=O)N/C=C\c1c[nH]c2cc(OCc3ccccc3)ncc12
- Inhibition (Staphylococcus aureus): 100%
- Inhibition (Bacillus subtilis): 100%

Structure (SMILES): CC(=O)N[C@H](CC(C)C)C(=O)N(CCc1c[nH]c2ccccc12)CC(=O)N/C=C\c1c[nH]c2cc(OCc3ccccc3)ncc12
- Inhibition (Staphylococcus aureus): 100%
- Inhibition (Bacillus subtilis): 100%

Structure (SMILES): O=C(/C=C/c1c[nH]c2ccccc12)N/C=C/c1c[nH]c2ccccc12 [CHONDRIAMIDE A]
- IC50 (HCT-116): 16 µg/mL (≈ 48.9 µM)

Structure (SMILES): CC(=O)NC(CC(C)C)C(=O)N(C)C(Cc1ccccc1)C(=O)N/C=C\c1c[nH]c2ccccc12 (stereo unspecified)
- IC50 (HCT-116): 16 µg/mL (≈ 33.7 µM)

- IC50 (MCF7 [2]): 0.3 µM
Structure (SMILES): CC(=O)N[C@H](CC(C)C)C(=O)N(C)C(Cc1ccccc1)C(=O)N/C=C\c1c[nH]c2ccccc12 (stereo partly specified)

Structure (SMILES): CCC(C)CC(C(=O)N/C=C\c1c[nH]c2ccccc12)N(C)Cc1ccc(O)cc1 (stereo unspecified) [ARAGILAMIDE]
- IC50 (HCT-116): 16 µg/mL (≈ 39.5 µM)

Structure (SMILES): CC(=O)NCC(=O)N(CCCCCO)C1(C(=O)N/C=C\c2c[nH]c3cc(OCc4ccccc4)ncc23)CCN(Cc2ccccc2)CC1
- Cytotoxicity (MCF7 [1]): Active

- IC50 (MCF7 [2]): 4.1 µM
Structure (SMILES): CC(=O)NCC(=O)N(CCc1c[nH]c2ccccc12)CC(=O)N/C=C\c1c[nH]c2ccccc12
